Reference: ChEMBL document CHEMBL1123067, “Evaluation of the brain-specific delivery of radioiodinated (iodophenyl)alkyl-substituted amines coupled to a dihydropyridine carrier” (J Med Chem, 1985)

Key:
Assay type in all cases: ADME, organism-based
[1] = Brain to blood ratio in Sprague-Dawley rats after 15 min injection by intravenously; settings: rat, brain and blood, iv
In short: (§1)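 Female Sprague-Dawley rats, 10–12 weeks old (170–200 g), fed ad libitum. The ¹²⁵I-labelled agent was dissolved in minimal Me2SO, diluted with saline to a final 20% Me2SO, filtered (0.22 μm), and injected into a lateral tail vein under ether anaesthesia. Tissues were counted against samples of the injected solution and expressed as % injected dose/g (mean, range). Brain/blood ratio is from the means.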

Rattus norvegicus [2] = experiment: Distribution of radioactivity in blood tissues of Sprague-Dawley rats after 30 min injection by intravenously; value ranges from 0.35-0.4; settings: in vivo, iv, 0.5 h
[3] = Brain to blood ratio in Sprague-Dawley rats after 30 min injection by intravenously; settings: rat, brain and blood, iv; in short: as §1
Rattus norvegicus [4] = experiment: Distribution of radioactivity in liver tissues of Sprague-Dawley rats after 60 min injection by intravenously; value ranges from 0.47-1.17; settings: in vivo, iv, 1 h
In short: (§2)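 Female Sprague-Dawley rats, 10–12 weeks old (170–200 g), fed ad libitum, under ether anaesthesia. Each received 15.1 μCi of the ¹²⁵I-labelled pyridinium conjugate or 10.6 μCi of the dihydropyridine conjugate by lateral tail vein. Dose was in 20% Me2SO/saline with vitamin E (~5 mg/mL), 0.22-μm filtered. Five rats per time point. Tissue activity was read against injected-solution standards as % injected dose/g.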

Rattus norvegicus [5] = experiment: Distribution of radioactivity in heart tissues of Sprague-Dawley rats after 15 min injection by intravenously; value ranges from 2.24-2.58; settings: in vivo, iv, 0.25 h
Rattus norvegicus [6] = experiment: Distribution of radioactivity in lung tissues of Sprague-Dawley rats after 5 min injection by intravenously; value ranges from 3.62-7.08; settings: in vivo, iv
In short: (§3)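 Female Sprague-Dawley rats, 10–12 weeks, 170–200 g, fed ad libitum, five per time point. Agent dissolved in minimal Me2SO, diluted with saline to 20% Me2SO, with vitamin E (~5 mg/mL) added, 0.22-µm filtered. 15.1 or 10.6 µCi (per agent) injected into lateral tail vein under ether. Lungs taken; % injected dose/g against injected-solution standards; mean (range).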

Rattus norvegicus [7] = experiment: Distribution of radioactivity in liver tissues of Sprague-Dawley rats after 30 min injection by intravenously; value ranges from 1.06-1.29; settings: in vivo, iv, 0.5 h; in short: as §2
Rattus norvegicus [8] = experiment: Distribution of radioactivity in kidney tissues of Sprague-Dawley rats after 60 min injection by intravenously; value ranges from 0.89-1.19; settings: in vivo, iv, 1 h; in short: as §2
Rattus norvegicus [9] = experiment: Distribution of radioactivity in blood tissues of Sprague-Dawley rats after 60 min injection by intravenously; value ranges from 0.28-0.37; settings: in vivo, iv, 1 h
Rattus norvegicus [10] = experiment: Distribution of radioactivity in brain tissues of Sprague-Dawley rats after 5 min injection by intravenously; value ranges from 0.97-2.17; settings: in vivo, iv
Rattus norvegicus [11] = experiment: Distribution of radioactivity in heart tissues of Sprague-Dawley rats after 30 min injection by intravenously; value ranges from 1.96-2.46; settings: in vivo, iv, 0.5 h
Rattus norvegicus [12] = experiment: Distribution of radioactivity in lung tissues of Sprague-Dawley rats after 60 min injection by intravenously; value ranges from 2.11-3.79; settings: in vivo, iv, 1 h; in short: as §3
Rattus norvegicus [13] = experiment: Distribution of radioactivity in lung tissues of Sprague-Dawley rats after 15 min injection by intravenously; value ranges from 3.10-3.77; settings: in vivo, iv, 0.25 h; in short: as §3
Rattus norvegicus [14] = experiment: Distribution of radioactivity in kidney tissues of Sprague-Dawley rats after 30 min injection by intravenously; value ranges from 1.14-1.4; settings: in vivo, iv, 0.5 h; in short: as §2
Rattus norvegicus [15] = experiment: Distribution of radioactivity in heart tissues of Sprague-Dawley rats after 60 min injection by intravenously; value ranges from 1.68-2.23; settings: in vivo, iv, 1 h; in short: as §2
Rattus norvegicus [16] = experiment: Distribution of radioactivity in kidney tissues of Sprague-Dawley rats after 5 min injection by intravenously; value ranges from 1.64-3.43; settings: in vivo, iv; in short: as §2
Rattus norvegicus [17] = experiment: Distribution of radioactivity in brain tissues of Sprague-Dawley rats after 30 min injection by intravenously; value ranges from 0.81-1.26; settings: in vivo, iv, 0.5 h
[18] = Brain to blood ratio in Sprague-Dawley rats after 5 min injection by intravenously; settings: rat, brain and blood, iv; in short: as §1
Rattus norvegicus [19] = experiment: Distribution of radioactivity in brain tissues of Sprague-Dawley rats after 60 min injection by intravenously; value ranges from 0.76-1.42; settings: in vivo, iv, 1 h
[20] = Brain to blood ratio in Sprague-Dawley rats after 60 min injection by intravenously; settings: rat, brain and blood, iv; in short: as §1
Rattus norvegicus [21] = experiment: Distribution of radioactivity in blood tissues of Sprague-Dawley rats after 15 min injection by intravenously; value ranges from 0.31-0.4; settings: in vivo, iv, 0.25 h
Rattus norvegicus [22] = experiment: Distribution of radioactivity in blood tissues of Sprague-Dawley rats after 5 min injection by intravenously; value ranges from 0.28-0.46; settings: in vivo, iv
Rattus norvegicus [23] = experiment: Distribution of radioactivity in liver tissues of Sprague-Dawley rats after 5 min injection by intravenously; value ranges from 1.06-2.71; settings: in vivo, iv; in short: as §2
Rattus norvegicus [24] = experiment: Distribution of radioactivity in lung tissues of Sprague-Dawley rats after 30 min injection by intravenously; value ranges from 2.26-2.89; settings: in vivo, iv, 0.5 h; in short: as §3
Rattus norvegicus [25] = experiment: Distribution of radioactivity in brain tissues of Sprague-Dawley rats after 15 min injection by intravenously; value ranges from 1.05-1.25; settings: in vivo, iv, 0.25 h
Rattus norvegicus [26] = experiment: Distribution of radioactivity in kidney tissues of Sprague-Dawley rats after 15 min injection by intravenously; value ranges from 1.42-1.82; settings: in vivo, iv, 0.25 h; in short: as §2
Rattus norvegicus [27] = experiment: Distribution of radioactivity in liver tissues of Sprague-Dawley rats after 15 min injection by intravenously; value ranges from 1.23-1.78; settings: in vivo, iv, 0.25 h; in short: as §2
Rattus norvegicus [28] = experiment: Distribution of radioactivity in heart tissues of Sprague-Dawley rats after 5 min injection by intravenously; value ranges from 2.36-3.96; settings: in vivo, iv; in short: as §2

For `CN1C=CCC(C(=O)Nc2ccc([125I])cc2)=C1`, the Kp at 0.25 h [1] was 3.29, the Distribution (Rattus norvegicus [2]) was 0.38% and the Kp at 0.5 h [3] was 2.66. It also gave a Distribution (Rattus norvegicus [4]) of 0.82%, a Distribution (Rattus norvegicus [5]) of 2.43% and a Distribution (Rattus norvegicus [6]) of 4.61%. It also gave a Distribution (Rattus norvegicus [7]) of 1.18%, a Distribution (Rattus norvegicus [8]) of 1.07% and a Distribution (Rattus norvegicus [9]) of 0.31%. It also gave a Distribution (Rattus norvegicus [10]) of 1.14%, a Distribution (Rattus norvegicus [11]) of 2.18% and a Distribution (Rattus norvegicus [12]) of 2.77%. It also gave a Distribution (Rattus norvegicus [13]) of 3.3%, a Distribution (Rattus norvegicus [14]) of 1.23% and a Distribution (Rattus norvegicus [15]) of 1.88%. The Distribution (Rattus norvegicus [16]) was 2.36%, the Distribution (Rattus norvegicus [17]) was 1.01% and the Kp at 5 min [18] was 3.87. It also gave a Distribution (Rattus norvegicus [19]) of 1.12%, a Kp at 1 h [20] of 3.6 and a Distribution (Rattus norvegicus [21]) of 0.35%. It also gave a Distribution (Rattus norvegicus [22]) of 0.37%, a Distribution (Rattus norvegicus [23]) of 1.65% and a Distribution (Rattus norvegicus [24]) of 2.43%. It also gave a Distribution (Rattus norvegicus [25]) of 1.16%, a Distribution (Rattus norvegicus [26]) of 1.56% and a Distribution (Rattus norvegicus [27]) of 1.56%. For the same molecule, the Distribution (Rattus norvegicus [28]) was 2.86%.
